Here are results for one molecule from paper PMC12039533 (Journal of Food and Drug Analysis, 2025).

One experiment deals with T1, FLT3 (Homo sapiens, UniProt P36888).
T1 sequence (P36888 27-993): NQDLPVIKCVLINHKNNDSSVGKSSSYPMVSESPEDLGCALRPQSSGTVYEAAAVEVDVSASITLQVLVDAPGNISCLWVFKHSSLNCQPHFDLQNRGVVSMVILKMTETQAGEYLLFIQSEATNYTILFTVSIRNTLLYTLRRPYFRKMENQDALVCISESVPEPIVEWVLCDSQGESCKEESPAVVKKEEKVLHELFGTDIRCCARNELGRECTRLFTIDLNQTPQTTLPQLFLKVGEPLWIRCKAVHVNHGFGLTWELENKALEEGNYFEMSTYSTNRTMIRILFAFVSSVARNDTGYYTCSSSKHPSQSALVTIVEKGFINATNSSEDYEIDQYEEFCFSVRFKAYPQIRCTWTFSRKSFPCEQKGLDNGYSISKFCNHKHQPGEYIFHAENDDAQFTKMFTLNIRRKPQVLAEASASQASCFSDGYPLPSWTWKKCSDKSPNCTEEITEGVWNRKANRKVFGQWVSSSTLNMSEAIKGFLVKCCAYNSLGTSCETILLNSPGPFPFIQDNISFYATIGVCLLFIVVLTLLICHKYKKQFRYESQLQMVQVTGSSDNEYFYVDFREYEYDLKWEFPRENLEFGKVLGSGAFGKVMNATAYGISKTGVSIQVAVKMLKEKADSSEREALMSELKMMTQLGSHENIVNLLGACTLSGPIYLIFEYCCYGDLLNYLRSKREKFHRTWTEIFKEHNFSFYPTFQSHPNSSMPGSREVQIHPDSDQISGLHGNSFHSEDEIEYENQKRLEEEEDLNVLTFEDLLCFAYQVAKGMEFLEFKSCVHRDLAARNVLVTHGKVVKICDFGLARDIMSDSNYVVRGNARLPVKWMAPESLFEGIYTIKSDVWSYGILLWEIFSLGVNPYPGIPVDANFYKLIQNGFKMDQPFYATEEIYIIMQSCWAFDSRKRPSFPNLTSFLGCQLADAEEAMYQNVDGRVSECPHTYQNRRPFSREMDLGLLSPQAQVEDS
Briefly: HTRF KinEASE in vitro kinase assay. The class given is biochemical. On the technique in general: TR-FRET usually uses a lanthanide donor and a delayed reading to cut background.

The target in the next experiment is SRPK1 (Homo sapiens, UniProt Q96SB4). Briefly: HTRF KinEASE in vitro kinase assay. It counts as biochemical. The essentials:
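Kinase activity was measured with the HTRF KinEASE STK/TK kit, and the TR-FRET signal was read on a multilabel microplate reader. Percent inhibition was calculated from the signal, and the IC50 was derived from these inhibition rates.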

Chain of SRPK1 (Q96SB4 whole entry): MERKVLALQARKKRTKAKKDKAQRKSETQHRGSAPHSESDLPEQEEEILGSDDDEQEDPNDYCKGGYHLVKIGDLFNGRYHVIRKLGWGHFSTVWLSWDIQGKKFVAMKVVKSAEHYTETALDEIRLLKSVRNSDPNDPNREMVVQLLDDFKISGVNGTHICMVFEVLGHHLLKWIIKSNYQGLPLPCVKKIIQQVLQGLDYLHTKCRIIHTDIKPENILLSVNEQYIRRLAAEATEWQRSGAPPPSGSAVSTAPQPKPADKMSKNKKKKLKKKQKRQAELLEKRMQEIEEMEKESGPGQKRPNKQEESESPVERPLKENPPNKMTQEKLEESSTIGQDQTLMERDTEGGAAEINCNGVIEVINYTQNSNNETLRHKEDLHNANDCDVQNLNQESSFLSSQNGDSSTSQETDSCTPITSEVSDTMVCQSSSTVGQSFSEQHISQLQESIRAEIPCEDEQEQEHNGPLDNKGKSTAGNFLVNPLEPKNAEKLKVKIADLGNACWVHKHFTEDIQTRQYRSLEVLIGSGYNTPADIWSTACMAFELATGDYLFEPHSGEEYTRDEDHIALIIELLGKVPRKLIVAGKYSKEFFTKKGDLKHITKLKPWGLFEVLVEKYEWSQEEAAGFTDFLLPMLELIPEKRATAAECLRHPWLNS

Turning to `COc1cc(O)c(CC=C(C)C)c(O)c1C(=O)/C=C/c1ccc(O)cc1` [XN, Xanthohumol], the figures for the IC50 at FLT3 and against SRPK1 were 1510 ± 440 nM and 370 ± 150 nM, respectively.

As a reminder, the IC50 is the point on the concentration scale where inhibition reaches its midpoint.
